Measured values collected from several papers.
Lines come from different studies, so protocols differ.
Target: Serine/threonine-protein kinase PAK 1 (PAK1, Homo sapiens, UniProt Q13153)

SMILES | test | setting | quantity | result
C1=C/COCc2cc(ccc2OCCN2CCCC2)Nc2nccc(n2)-c2cccc(c2)COC/1 | binding | 0.1 µM | remaining binding | 100%
C=CC(=O)N1CCC([C@@H]2CCNc3c(C(N)=O)c(-c4ccc(Oc5ccccc5)cc4)nn32)CC1 | enzyme activity, inhibitor | 1 µM | inhibition | 9%
CCCCC(=O)Nc1ccc(-c2ccc3ncn(CCC)c(=O)c3c2)cn1 | binding, competition with immobilised ligand | 0.5 µM | remaining binding | 97%
N#Cc1ccc(NC(=O)Nc2ccccc2)cc1 | cell-free assay, competition with immobilised ligand | 25 µM | remaining binding | 92%
COc1ccc2[nH]c3c4[nH]c5ccc(OC)cc5c4c4c(c3c2c1)C(=O)NC4=O | binding | 1 µM | remaining binding | 70%
CC#CC(=O)N1CCC[C@H]1c1nc(-c2ccc(C(=O)Nc3ccccn3)cc2)c2c(N)nccn12 | enzyme activity, inhibitor | 1 µM | inhibition | 1%
COc1ccc2oc(-c3ccc4nc(N)oc4c3)c/c(=N\c3ccccc3NC(=O)CCN)c2c1 | binding | 1 µM | remaining binding | 104%
C[C@H]1CC[C@H](n2c3cnccc3c3cnc(Nc4ccc5c(n4)CCN(C(=O)CO)C5)nc32)CC1 | cell-free assay | 1 µM | remaining signal | 100%
